In ChEMBL document CHEMBL3739398, “Inhibition of Invasion in Pancreatic Cancer Cells by Conjugate of EPA with β(3,3)-Pip-OH via PI3K/Akt/NF-kB Pathway” (ACS Med Chem Lett, 2015):
Activity calls are given as the source filed them. No cut-off for these calls is given here.

How the values were obtained:
[1] = Cytotoxicity against human HCT116 cells by MTT assay; type: functional, cell-based; conditions: HCT-116
[2] = Cytotoxicity against human PC3 cells by MTT assay; type: functional, cell-based; conditions: PC-3
[3] = Cytotoxicity against human PANC1 cells by MTT assay; type: functional, cell-based; conditions: PANC-1
[4] = Downregulation of PI3K-p85 alpha expression in human PANC1 cells by western blot analysis; type: functional, cell-based; conditions: PANC-1
Outline: (§1)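 PANC-1 seeded in six-well plates and treated with indicated compound concentrations; whole-cell lysates probed for target proteins by Western blotting.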

PANC-1 [5] = assay: Antimetastatic activity in human PANC1 cells at 2 and 4 uM after 24 hrs by fluorescent gelatin degradation assay; type: functional, cell-based
Outline: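 PANC-1 grown 24 h on coverslips coated with cross-linked FITC-conjugated gelatin in presence of compound; matrix degradation spots visualized by fluorescence and degraded area highlighted by image analysis.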

PANC-1 [6] = assay: Inhibition of cell invasion in human PANC1 cells at 2 and 4 uM for 24 hrs by matrigel invasion assay; type: functional, cell-based
Outline: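 Boyden chamber matrigel invasion: PANC-1 treated 24 h with compound (2.0 and 4.0 μM); invaded cells counted in five random fields per group under inverted microscope (20×); three independent experiments, p < 0.05.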

PANC-1 [7] = assay: Inhibition of cell migration in human PANC1 cells at 2 and 4 microM after 48 hrs by wound healing assay; type: functional, cell-based
Outline: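 Scratch wound made in PANC-1 monolayer; cells treated with compound at 2.0 and 4.0 μM, DMSO vehicle control; wound area photographed at 20× magnification at 0 h and after incubation; statistics from three independent experiments.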

[8] = Downregulation of MMP-2 expression in human PANC1 cells at 2 and 4 uM by western blot analysis; type: functional, cell-based; conditions: PANC-1; outline: as §1
[9] = Downregulation of MMP-9 expression in human PANC1 cells at 2 and 4 uM by western blot analysis; type: functional, cell-based; conditions: PANC-1; outline: as §1
[10] = Upregulation of TIMP1 expression in human PANC1 cells by western blot analysis; type: functional, cell-based; conditions: PANC-1; outline: as §1
PANC-1 [11] = assay: Inhibition of PI3K-mediated Akt phosphorylation at S473 residue in human PANC1 cells by western blot analysis; type: cell-based; outline: as §1
[12] = Downregulation of PI3K-p110 alpha expression in human PANC1 cells by western blot analysis; type: functional, cell-based; conditions: PANC-1; outline: as §1
[13] = Upregulation of E-cadherin expression in human PANC1 cells at 2 and 4 uM by western blot analysis; type: functional, cell-based; conditions: PANC-1; outline: as §1
[14] = Effect on total mTOR expression in human PANC1 cells at 2 and 4 uM by western blot analysis; type: cell-based; conditions: panc-1; outline: as §1
PANC-1 [15] = assay: Inhibition of colony formation in human PANC1 cells at 2 and 4 uM for 5 days by crystal violet staining based microscopic analysis; type: functional, cell-based
Outline: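 PANC-1 seeded at 1 × 10^3 cells/well, treated with compound alongside DMSO for 5 days; crystal violet-stained colonies counted in random fields and imaged under inverted microscope (20×); three independent experiments.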

[16] = Downregulation of S6K expression in human PANC1 cells at 2 and 4 uM by western blot analysis; type: functional, cell-based; conditions: PANC-1; outline: as §1
PANC-1 [17] = assay: Inhibition of PI3K-mediated mTOR phosphorylation in human PANC1 cells at 2 and 4 uM by western blot analysis; type: cell-based; outline: as §1
[18] = Downregulation of NF-kappaB expression in human PANC1 cells by western blot analysis; type: functional, cell-based; conditions: PANC-1; outline: as §1
PANC-1 [19] = assay: Inhibition of cell invasion in human PANC1 cells by 3D invasion assay in presence of neutralized collagen; type: functional, cell-based
Outline: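 PANC-1 mixed with neutralized collagen, spotted centrally in wells and solidified as a cell-collagen hemisphere; fresh medium with or without compound added; invasion beyond the original collagen boundary scored against DMSO-treated cells.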

For `CCC(/C=C/C(=O)N[C@@H](Cc1ccccc1)C(=O)OC)=C\c1ccc2c(c1)OCO2`, the IC50 [1] was 48.3 µM, the IC50 [2] was 41.9 µM and the IC50 [3] was > 100 µM.
Work on `CCC(/C=C/C(=O)N1CCC[C@H]1C(=O)OC)=C\c1ccc2c(c1)OCO2` yielded an IC50 [1] of 49.8 µM, an IC50 [2] of 16 µM and an IC50 [3] of 42.2 µM.
With `CCCCC(=O)NC1(CC(=O)NNc2ccccc2)CCN(C(=O)/C=C/C(=C/c2ccc3c(c2)OCO3)CC)CC1` the IC50 [1] was > 100 µM, the inhibition [4] was “Dose-dependent effect” and the inhibition (PANC-1 [5]) was “Active”. The inhibition (PANC-1 [6]) was “Active”, the inhibition (PANC-1 [7]) was “Active” and the inhibition [8] was “Active”. For the same compound, the inhibition [9] was “Active”, the Activity [10] was “Dose-dependent effect” and the inhibition (PANC-1 [11]) was “Dose-dependent effect”. For the same compound, the inhibition [12] was “Dose-dependent effect”, the Activity [13] was “Active” and the Activity [14] was “Non-toxic”. The inhibition (PANC-1 [15]) was “Active”, the inhibition [16] was “Active” and the IC50 [2] was 15 µM. For the same compound, the inhibition (PANC-1 [17]) was “Active”, the inhibition [18] was “Dose-dependent effect” and the IC50 [3] was 4 µM. For the same compound, the inhibition (PANC-1 [19]) was “Dose-dependent effect”.
For `CCC(/C=C/C(=O)NC1(CC(=O)OC)CCCCC1)=C\c1ccc2c(c1)OCO2`, the IC50 [1] was > 100 µM, the IC50 [2] was 20 µM and the IC50 [3] was > 100 µM.
For `CCC(/C=C/C(=O)NCC1(CC(=O)OC)CCCCC1)=C\c1ccc2c(c1)OCO2`, the IC50 [1] was 47.6 µM, the IC50 [2] was 45.2 µM and the IC50 [3] was 10 µM.
With `CCC(/C=C/C(=O)N[C@@H](C)C(=O)OC)=C\c1ccc2c(c1)OCO2` the IC50 [1] was 47.1 µM, the IC50 [2] was 43.5 µM and the IC50 [3] was 6.7 µM.
For `CCC(/C=C/C(=O)O)=C\c1ccc2c(c1)OCO2`, the IC50 [1] was > 100 µM, the IC50 [2] was > 100 µM and the IC50 [3] was > 100 µM.
